Results reported in ChEMBL document CHEMBL4689842, “EUbOPEN Chemogenomics Library wave 1” (2021).
Several values for one entry are separate records, joined by “and”; a condition that tells them apart may be missing. Equal entries are not always repeated.

Tested on: U2OS
Assay: Multiplex assay against U2OS
Assay type: toxicity, cell-based
Conditions: human
Outline: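 With compound added, live cells were imaged on a CQ1 microscope at 37°C and 5% CO2; staining with Hoechst33342, BioTracker Green Microtubule Cytoskeleton Dye, MitoTracker Red and Annexin V Alexa Fluor 680 had been done at seeding. The CellPathfinder machine-learning gating scheme split cells into Hoechst high-intensity objects or normal cells, normal cells into healthy, pyknosed or fragmented nuclei, and pyknosed cells into mitotic or apoptotic. The tubulin, mitochondrial-mass and membrane-permeability phenotypes are per cents of healthy-nucleus cells.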

[1] = 12 h, 1 µM, compound concentration 1 uM, replicate 1
[2] = 12 h, 1 µM, compound concentration 1 uM, replicate 2
[3] = 12 h, 10 µM, compound concentration 10 uM, replicate 1
[4] = 12 h, 10 µM, compound concentration 10 uM, replicate 2
[5] = 24 h, 1 µM, compound concentration 1 uM, replicate 1
[6] = 24 h, 1 µM, compound concentration 1 uM, replicate 2
[7] = 24 h, 10 µM, compound concentration 10 uM, replicate 1
[8] = 24 h, 10 µM, compound concentration 10 uM, replicate 2
[9] = 48 h, 10 µM, compound concentration 10 uM, replicate 1
[10] = 48 h, 10 µM, compound concentration 10 uM, replicate 2

## COCC(=O)NC/C=C/c1ccc2ncnc(Nc3ccc(Oc4ccc(C)nc4)c(C)c3)c2c1 [CP-724714]
[1]
  Population Apoptotic (%): 40% and 33%
  Population Fragmented Nuclei (%): 7% and 4%
  Population Healthy Nuclei (%): 80% and 89%
  Population Hoechst High Intensity Objects (%): 3%
  Population Membrane Permeable-Phenotype (%): 42% and 18%
  Population Mitochondria Different-Phenotype (%): 29% and 18%
  Population Mitotic Cells (%): 60% and 66%
  Population Normal (%): 96%
  Population Pyknosed Nuclei (%): 11% and 6%
  Population Tubulin-Different-Phenotype (%): 18%
  Total Cell Count: 178 and 153
[2]
  Population Fragmented Nuclei (%): 3% and 8%
  Population Healthy Nuclei (%): 82% and 87%
  Population Hoechst High Intensity Objects (%): 6% and 4%
  Population Membrane Permeable-Phenotype (%): 49% and 27%
  Population Mitochondria Different-Phenotype (%): 43% and 20%
  Population Mitotic Cells (%): 53% and 100%
  Population Normal (%): 93% and 95%
  Total Cell Count: 95 and 141
[3]
  Population Apoptotic (%): 51%
  Population Fragmented Nuclei (%): 17%
  Population Healthy Nuclei (%): 62%
  Population Hoechst High Intensity Objects (%): 13%
  Population Membrane Permeable-Phenotype (%): 35%
  Population Mitochondria Different-Phenotype (%): 87%
  Population Mitotic Cells (%): 48%
  Population Normal (%): 86%
  Population Pyknosed Nuclei (%): 20%
  Total Cell Count: 167
[4]
  Population Apoptotic (%): 80%
  Population Fragmented Nuclei (%): 18%
  Population Healthy Nuclei (%): 63%
  Population Hoechst High Intensity Objects (%): 11%
  Population Membrane Permeable-Phenotype (%): 37%
  Population Mitochondria Different-Phenotype (%): 94%
  Population Mitotic Cells (%): 20%
  Population Normal (%): 88%
  Population Pyknosed Nuclei (%): 18%
  Population Tubulin-Different-Phenotype (%): 100%
  Total Cell Count: 62
[5]
  Population Apoptotic (%): 50% and 38%
  Population Fragmented Nuclei (%): 10% and 2%
  Population Healthy Nuclei (%): 71% and 90%
  Population Hoechst High Intensity Objects (%): 1% and 2%
  Population Mitotic Cells (%): 50% and 61%
  Population Normal (%): 98% and 97%
  Population Pyknosed Nuclei (%): 17%
  Total Cell Count: 186 and 209
[6]
  Population Apoptotic (%): 62% and 36%
  Population Fragmented Nuclei (%): 8% and 3%
  Population Healthy Nuclei (%): 75% and 89%
  Population Hoechst High Intensity Objects (%): 3% and 7%
  Population Membrane Permeable-Phenotype (%): 40% and 20%
  Population Mitochondria Different-Phenotype (%): 53% and 26%
  Population Mitotic Cells (%): 37% and 63%
  Population Normal (%): 96% and 92%
  Population Pyknosed Nuclei (%): 15% and 6%
  Total Cell Count: 106 and 180
[7]
  Population Apoptotic (%): 60%
  Population Fragmented Nuclei (%): 20%
  Population Healthy Nuclei (%): 45%
  Population Hoechst High Intensity Objects (%): 8%
  Population Membrane Permeable-Phenotype (%): 46%
  Population Mitochondria Different-Phenotype (%): 98%
  Population Mitotic Cells (%): 39%
  Population Normal (%): 91%
  Population Pyknosed Nuclei (%): 33%
  Population Tubulin-Different-Phenotype (%): 100%
  Total Cell Count: 156
[8]
  Population Fragmented Nuclei (%): 16%
  Population Healthy Nuclei (%): 54%
  Population Hoechst High Intensity Objects (%): 11%
  Population Membrane Permeable-Phenotype (%): 51%
  Population Mitochondria Different-Phenotype (%): 96%
  Population Mitotic Cells (%): 40%
  Population Normal (%): 88%
  Population Pyknosed Nuclei (%): 28%
  Total Cell Count: 60
[9]
  Population Apoptotic (%): 76%
  Population Fragmented Nuclei (%): 22%
  Population Healthy Nuclei (%): 44%
  Population Hoechst High Intensity Objects (%): 4%
  Population Membrane Permeable-Phenotype (%): 57%
  Population Mitochondria Different-Phenotype (%): 91%
  Population Mitotic Cells (%): 23%
  Population Normal (%): 95%
  Population Pyknosed Nuclei (%): 32%
  Population Tubulin-Different-Phenotype (%): 100%
  Total Cell Count: 163
[10]
  Population Apoptotic (%): 45%
  Population Fragmented Nuclei (%): 14%
  Population Healthy Nuclei (%): 52%
  Population Hoechst High Intensity Objects (%): 14%
  Population Membrane Permeable-Phenotype (%): 84%
  Population Mitochondria Different-Phenotype (%): 96%
  Population Mitotic Cells (%): 55%
  Population Normal (%): 85%
  Total Cell Count: 71

## Cn1nc(C(F)(F)F)cc1-c1cnc(N2CCc3cc(S(=O)(=O)Nc4c(F)cc(Cl)cc4F)cc(N4CCCC4=O)c32)nc1 [TP-020]
[1]
  Population Apoptotic (%): 27%
  Population Fragmented Nuclei (%): 4%
  Population Healthy Nuclei (%): 88%
  Population Hoechst High Intensity Objects (%): 4%
  Population Membrane Permeable-Phenotype (%): 17%
  Population Mitochondria Different-Phenotype (%): 18%
  Population Mitotic Cells (%): 72%
  Population Normal (%): 95%
  Population Pyknosed Nuclei (%): 6%
  Population Tubulin-Different-Phenotype (%): 10%
  Total Cell Count: 139
[2]
  Population Apoptotic (%): 0%
  Population Fragmented Nuclei (%): 14%
  Population Healthy Nuclei (%): 79%
  Population Hoechst High Intensity Objects (%): 15%
  Population Membrane Permeable-Phenotype (%): 15%
  Population Mitochondria Different-Phenotype (%): 15%
  Population Mitotic Cells (%): 100%
  Population Normal (%): 84%
  Population Pyknosed Nuclei (%): 5%
  Population Tubulin-Different-Phenotype (%): 15%
  Total Cell Count: 134
[3]
  Population Apoptotic (%): 50%
  Population Fragmented Nuclei (%): 3%
  Population Healthy Nuclei (%): 93%
  Population Hoechst High Intensity Objects (%): 4%
  Population Membrane Permeable-Phenotype (%): 11%
  Population Mitochondria Different-Phenotype (%): 23%
  Population Mitotic Cells (%): 50%
  Population Normal (%): 95%
  Population Pyknosed Nuclei (%): 3%
  Population Tubulin-Different-Phenotype (%): 22%
  Total Cell Count: 196
[4]
  Population Apoptotic (%): 16%
  Population Fragmented Nuclei (%): 8%
  Population Healthy Nuclei (%): 81%
  Population Hoechst High Intensity Objects (%): 5%
  Population Membrane Permeable-Phenotype (%): 10%
  Population Mitochondria Different-Phenotype (%): 31%
  Population Mitotic Cells (%): 83%
  Population Normal (%): 94%
  Population Pyknosed Nuclei (%): 9%
  Population Tubulin-Different-Phenotype (%): 26%
  Total Cell Count: 133
[5]
  Population Apoptotic (%): 20%
  Population Fragmented Nuclei (%): 2%
  Population Healthy Nuclei (%): 90%
  Population Hoechst High Intensity Objects (%): 2%
  Population Membrane Permeable-Phenotype (%): 12%
  Population Mitochondria Different-Phenotype (%): 10%
  Population Mitotic Cells (%): 80%
  Population Normal (%): 97%
  Population Pyknosed Nuclei (%): 7%
  Population Tubulin-Different-Phenotype (%): 16%
  Total Cell Count: 196
[6]
  Population Apoptotic (%): 42%
  Population Fragmented Nuclei (%): 12%
  Population Healthy Nuclei (%): 81%
  Population Hoechst High Intensity Objects (%): 5%
  Population Membrane Permeable-Phenotype (%): 13%
  Population Mitochondria Different-Phenotype (%): 23%
  Population Mitotic Cells (%): 57%
  Population Normal (%): 94%
  Population Pyknosed Nuclei (%): 5%
  Population Tubulin-Different-Phenotype (%): 11%
  Total Cell Count: 163
[7]
  Population Apoptotic (%): 9%
  Population Fragmented Nuclei (%): 3%
  Population Healthy Nuclei (%): 91%
  Population Hoechst High Intensity Objects (%): 1%
  Population Membrane Permeable-Phenotype (%): 6%
  Population Mitochondria Different-Phenotype (%): 19%
  Population Mitotic Cells (%): 90%
  Population Normal (%): 98%
  Population Tubulin-Different-Phenotype (%): 29%
  Total Cell Count: 268
[8]
  Population Apoptotic (%): 50%
  Population Fragmented Nuclei (%): 6%
  Population Healthy Nuclei (%): 88%
  Population Hoechst High Intensity Objects (%): 7%
  Population Membrane Permeable-Phenotype (%): 9%
  Population Mitochondria Different-Phenotype (%): 45%
  Population Mitotic Cells (%): 50%
  Population Normal (%): 92%
  Population Pyknosed Nuclei (%): 5%
  Population Tubulin-Different-Phenotype (%): 25%
  Total Cell Count: 175
